Measurements taken from ChEMBL document CHEMBL3804829, “Two New Faces of Amifostine: Protector from DNA Damage in Normal Cells and Inhibitor of DNA Repair in Cancer Cells” (J Med Chem, 2016).
Activity calls are given as the source filed them.

What was measured:
MCF7 [1] = assay: Decrease in median number of […]/53BP1 foci per nucleus in gamma irradiated human MCF7 cells at 4 mM preincubated for 15 mins followed by gamma irradiation measured after 60 mins by confocal fluorescence microscopic analysis relative to control; assay type: functional; design: scale not given: the % may be the effect or the level left
Summary of the method: (§1)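 Cells received 4 mM drug 15 min before 1 Gy γ-irradiation and were sampled at 5, 60 and 120 min post-irradiation. They were fixed in paraformaldehyde to keep nuclei in 3D and immunostained for γH2AX and 53BP1. Imaging used high-resolution confocal microscopy. A DSB was scored only where a γH2AX focus colocalized with 53BP1 and met a minimum size set separately for each time point. The read-out was median foci per nucleus against untreated irradiated cells.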

NHDF [2] = assay: Induction of DNA DSB repair in gamma irradiated human NHDF at 4 mM preincubated for 15 mins followed by gamma irradiation measured after 60 to 120 mins by neutral comet assay; assay type: functional, cell-based
MCF7 [3] = assay: Decrease in median number of […]/53BP1 foci per nucleus in gamma irradiated human MCF7 cells at 4 mM preincubated for 15 mins followed by gamma irradiation measured after 5 mins by confocal fluorescence microscopic analysis relative to control; assay type: functional; design: scale not given: the % may be the effect or the level left; summary of the method: as §1
MCF7 [4] = assay: Reduction of DNA DSB repair in gamma irradiated human MCF7 cells at 4 mM preincubated for 15 mins followed by gamma irradiation measured after 60 to 120 mins by neutral comet assay; assay type: functional, cell-based
NHDF [5] = assay: Protection against DNA damage in gamma irradiated human NHDF assessed as decrease in double strand breakage of DNA at 4 mM preincubated for 15 mins followed by gamma irradiation measured after 5 mins by neutral comet assay; assay type: functional, cell-based
NHDF [6] = assay: Induction of DNA DSB repair in gamma irradiated human NHDF assessed as median number of […]/53BP1 foci per nucleus at 4 mM preincubated for 15 mins followed by gamma irradiation measured after 60 mins by confocal fluorescence microscopic analysis relative to control; assay type: functional; summary of the method: as §1
NHDF [7] = assay: Protection against DNA damage in gamma irradiated human NHDF assessed as decrease in median number of gammaH2AX/53BP1 foci per nucleus at 4 mM preincubated for 15 mins followed by gamma irradiation measured after 5 mins by confocal fluorescence microscopic analysis relative to control; assay type: functional; design: scale not given: the % may be the effect or the level left
Summary of the method: (§2)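 NHDF fibroblasts or MCF7 cells, with or without 4 mM amifostine added 15 min before 1 Gy γ-irradiation. Sampled at 5, 60 and 120 min post-irradiation and fixed in paraformaldehyde to keep nuclei 3D-intact. γH2AX and 53BP1 were immunodetected and imaged by high-resolution confocal microscopy. A DSB was scored only as a γH2AX focus colocalizing with 53BP1 above a minimum size set for each time point. Read-out: median foci per nucleus.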

NHDF [8] = assay: Drug uptake in human NHDF at 4 mM after 20 to 75 mins by LC-MS/MS analysis; assay type: ADME, cell-based; conditions: 4000 µM
NHDF [9] = assay: Protection against DNA damage in gamma irradiated human NHDF assessed as decrease in median number of gammaH2AX/53BP1 foci per nucleus at 4 mM preincubated for 15 mins followed by gamma irradiation measured after 60 mins by confocal fluorescence microscopic analysis relative to control; assay type: functional; design: scale not given: the % may be the effect or the level left; summary of the method: as §2
MCF7 [10] = assay: Induction of DNA damage in gamma irradiated human MCF7 cells assessed as increase in double strand breakage of DNA at 4 mM preincubated for 15 mins followed by gamma irradiation measured after 5 mins by neutral comet assay; assay type: functional, cell-based
MCF7 [11] = assay: Drug uptake in human MCF7 cells at 4 mM after 20 to 75 mins by LC-MS/MS analysis; assay type: ADME, cell-based; conditions: mcf7, 4000 µM
[12] = Prodrug conversion in human NHDF cells assessed as ALP-mediated WR-1065 formation at 4 mM after 20 to 75 mins by LC-MS/MS analysis; assay type: ADME, cell-based; conditions: 4000 µM
[13] = Prodrug conversion in human MCF7 cells assessed as ALP-mediated WR-1065 formation at 4 mM after 20 to 75 mins by LC-MS/MS analysis; assay type: ADME, cell-based; conditions: mcf7, 4000 µM
NHDF [14] = assay: Induction of DNA DSB repair in gamma irradiated human NHDF assessed as decrease in median number of […]/53BP1 foci per nucleus at 4 mM preincubated for 15 mins followed by gamma irradiation measured after 60 mins by confocal fluorescence microscopic analysis relative to 5 mins postirradiation; assay type: functional; design: scale not given: the % may be the effect or the level left
Summary of the method: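 NHDF fibroblasts, with or without 4 mM amifostine 15 min before 1 Gy γ-rays, fixed in paraformaldehyde (3D-preserved). γH2AX foci colocalizing with 53BP1 and above a size threshold set per time point were counted by high-resolution confocal microscopy. Repair efficiency was taken as the median DSBs per nucleus at 5 min minus that at 60 min post-irradiation.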

[15] = Prodrug conversion in human MCF7 cell supernatants assessed as ALP-mediated WR-1065 formation at 4 mM after 20 to 75 mins by LC-MS/MS analysis; assay type: ADME, cell-based; conditions: mcf7, 4000 µM
[16] = Ratio of prodrug conversion in human NHDF assessed as ALP-mediated WR-1065 formation at 75 mins to prodrug conversion in human MCF7 cells assessed as ALP-mediated WR-1065 formation at 75 mins; assay type: ADME, cell-based; conditions: mcf7, 1.25 h
MCF7 [17] = assay: Induction of DNA damage in gamma irradiated human MCF7 cells assessed as increase in median number of […]/53BP1 foci per nucleus at 4 mM preincubated for 15 mins followed by gamma irradiation measured after 60 to 120 mins by confocal fluorescence microscopic analysis; assay type: functional, cell-based; summary of the method: as §2
[18] = Ratio of prodrug conversion in human NHDF assessed as ALP-mediated WR-1065 formation at 20 mins to prodrug conversion in human MCF7 cells assessed as ALP-mediated WR-1065 formation at 20 mins; assay type: ADME, cell-based; conditions: mcf7, 20 min
[19] = Ratio of prodrug conversion in human NHDF supernatants assessed as ALP-mediated WR-1065 formation at 75 mins to prodrug conversion in human MCF7 cell supernatants assessed as ALP-mediated WR-1065 formation at 75 mins; assay type: ADME, cell-based; conditions: mcf7, 1.25 h
[20] = Ratio of prodrug conversion in human NHDF supernatants assessed as ALP-mediated WR-1065 formation at 20 mins to prodrug conversion in human MCF7 cell supernatants assessed as ALP-mediated WR-1065 formation at 20 mins; assay type: ADME, cell-based; conditions: mcf7, 20 min
NHDF [21] = assay: Induction of DNA DSB repair in gamma irradiated human NHDF assessed as median number of […]/53BP1 foci per nucleus preincubated for 15 mins followed by gamma irradiation measured after 120 mins by confocal fluorescence microscopic analysis relative to control; assay type: functional, cell-based; summary of the method: as §2
MCF7 [22] = assay: Induction of DNA damage in gamma irradiated human MCF7 cells assessed as median number of […]/53BP1 foci per nucleus at 4 mM preincubated for 15 mins followed by gamma irradiation measured after 60 mins by confocal fluorescence microscopic analysis relative to control
MCF7 [23] = assay: Reduction of DNA DSB repair in gamma irradiated human MCF7 cells assessed as median number of […]/53BP1 foci per nucleus at 4 mM preincubated for 15 mins followed by gamma irradiation measured after 60 mins by confocal fluorescence microscopic analysis relative to control; assay type: functional; design: scale not given: the % may be the effect or the level left; summary of the method: as §2

In the case of `NCCCNCCS` [WR-1065], the Activity (MCF7 [1]) is reported as 82.9%, the Activity (NHDF [2]) is reported as “Active” and the Activity (MCF7 [3]) is reported as 75%. The Activity (MCF7 [4]) was “Active”, the Activity (NHDF [5]) was “Active” and the Activity (NHDF [6]) was 17.7%. For the same compound, the Activity (NHDF [7]) was 65.2%, the Drug uptake (NHDF [8]) was > 90% and the Activity (NHDF [9]) was 50%. For the same compound, the Activity (MCF7 [10]) was “inactive” and the Drug uptake (MCF7 [11]) was > 90%.

With `NCCCNCCSP(=O)(O)O` [AMIFOSTINE] the Drug metabolism [12] was “metabolite_detected”, the Drug metabolism [13] was “metabolite_detected” and the Activity (NHDF [2]) was “Active”. The Activity (NHDF [14]) was 10%, the Drug metabolism [15] was “metabolite_detected” and the Ratio [16] was 1.47. For the same compound, the Activity (MCF7 [4]) was “Active”, the Activity (NHDF [5]) was “Active” and the Activity (MCF7 [17]) was “Active”. The Ratio [18] was 2.56, the Activity (NHDF [7]) was 75.8% and the Ratio [19] was 2.17. The Ratio [20] was 1.62, the Activity (NHDF [9]) was 61.9% and the Activity (NHDF [21]) was “Active”. It also gave an Activity (MCF7 [22]) of 137.5% and an Activity (MCF7 [23]) of 20.7%.
